According to article PMC2965777 (Biochemistry, 2010):

Columns and labels:
[1] = system: YAQ12A; experiment: Sedimentation assay of YAQ12A aggregation; type: biochemical
Procedure, shortened: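 Disaggregated peptide was diluted to 100 µM in 10 mM sodium phosphate, pH 7.40, and held at 37 °C without agitation, with or without inhibitor added as lyophilized aliquots. After 98,000 × g for 1 h at 22 °C, 100 µL of the top third went onto analytical C18 RP-HPLC (A220, isocratic water:acetonitrile:TFA 87.5:12.5:0.1). Monomer was quantified from peak area against a standard curve; mean ± S.D. of three replicates.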

[2] = system: YAQ12A; experiment: Electron microscopy of YAQ12A fibrillation products; type: biochemical; settings: 100 μM YAQ12A with 500 μM 5QMe2, 40 h, 37 °C
Procedure, shortened: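 Aggregation products imaged by electron microscopy after incubating monomeric peptide in 10 mM sodium phosphate, pH 7.40, for 40 h at 37 °C, with or without inhibitor. Micrographs were recorded at 15,000 or 39,000× magnification, plus 1.4× from the CCD camera.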

[3] = Sedimentation equilibrium analytical ultracentrifugation of 5QMe2 alone; type: physicochemical
Procedure, shortened: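 Equilibrium sedimentation of inhibitor alone at 100 µM, 500 µM and 1 mM in 10 mM sodium phosphate, pH 7.40, at 20 °C, in six-sector cells with hourly scans. Rotor speed ran 3000 rpm (1 scan), 36,000 (16), 48,000 (13) and 60,000 rpm (19). A280 was used (A230 for 100 µM). Molecular weight came from global analysis of the three concentrations at each speed.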

[4] = Size exclusion chromatography, apparent molecular weight; type: physicochemical; settings: Superdex Peptide 10/300; 10 mM sodium phosphate, 10 mM NaCl, pH 7.40; 0.5 mL/min; 100 μM YAQ12A, 170 μM 5QMe2; 230 nm

Substance: Anth-K-Q-Q(Me2)-Q-Q(Me2)-Q-CONH2 [5QMe2]
- time after which more rapid loss of soluble YAQ12A follows the lag period ([1]; 100 μM YAQ12A with 100 μM 5QMe2, time course, 37 °C): ~ 70 h
- aggregation of YAQ12A over the time course ([1]; 100 μM YAQ12A with 1 mM 5QMe2, time course to 110 h, 37 °C): no aggregation was observed for the entire time period
- reversal of YAQ12A aggregation ([1]; 1 mM 5QMe2 added to 100 μM YAQ12A after 10 or 20 h of aggregation): did not reverse aggregation
- fibril formation of YAQ12A by electron microscopy [2]: abrogates fibril formation
- association state of the inhibitor alone ([3]; 100, 500 and 1000 μM, three rotor speeds): monomeric
- molecular weight of 5QMe2 alone, three concentrations analysed globally ([3]; rotor speed 36,000 rpm): 988.5
- molecular weight of 5QMe2 alone, three concentrations analysed globally ([3]; rotor speed 48,000 rpm): 1000.0
- molecular weight of 5QMe2 alone, three concentrations analysed globally ([3]; rotor speed 60,000 rpm): 980.1
- MW^app by size exclusion chromatography [4]: ~ 1176.0
